Measurements taken from ChEMBL document CHEMBL4819034, “Tricyclic-Carbocyclic RORγt Inverse Agonists-Discovery of BMS-986313” (J Med Chem, 2021).

Key:
Cytochrome P450 2C19 = Cytochrome P450 2C19 (Homo sapiens, UniProt P33261); test: Inhibition of CYP2C19 (unknown origin); format: ADME
Mus musculus [1] = test: Protection against imiquimod-induced C57BL/6 mouse model of psoriasis assessed as reduction in IL-17A mRNA levels at 20 mg/kg, po BID for 7 days by RT-PCR analysis relative to control; format: functional; parameters: scale not given: the % may be the effect or the level left; settings: time 7 day
Mus musculus [2] = test: Protection against recombinant human IL23-induced acanthosis C57BL/6 mouse model assessed as reduction in IL-17F mRNA levels at 3 mg/kg, po BID BID for 10 days by qRT-PCR analysis relative to control; format: functional; parameters: scale not given: the % may be the effect or the level left; settings: time 10 day
Summary of the method: (§1)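 In the IL-23 ear-injection model in C57BL/6 mice with BID oral dosing, ear tissue was collected from all animals at study end on day 10. IL-17A and IL-17F mRNA expression was quantified by qPCR and compared with the placebo arm.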

Mus musculus [3] = test: Protection against imiquimod-induced C57BL/6 mouse model of psoriasis assessed as reduction in IL-17F mRNA levels at 10 mg/kg, po BID for 7 days by RT-PCR analysis relative to control; format: functional; parameters: scale not given: the % may be the effect or the level left; settings: time 7 day
[4] = Half life in human liver microsomes; format: ADME, Microsome
Summary of the method: (§2)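 Liver microsome half-life (min) measured in human, mouse, rat, dog and cyno liver microsomes.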

[5] = target: T1, Nuclear receptor ROR-gamma (Mus musculus, UniProt P51450); test: Inverse agonist activity at RORgammat in mouse Th17 cells assessed as inhibition of CD3/CD28/IL-1/IL-23-induced IL-17A production measured after 24 hrs by AlphaLISA assay; format: cell-based
T1 sequence (P51450 whole entry): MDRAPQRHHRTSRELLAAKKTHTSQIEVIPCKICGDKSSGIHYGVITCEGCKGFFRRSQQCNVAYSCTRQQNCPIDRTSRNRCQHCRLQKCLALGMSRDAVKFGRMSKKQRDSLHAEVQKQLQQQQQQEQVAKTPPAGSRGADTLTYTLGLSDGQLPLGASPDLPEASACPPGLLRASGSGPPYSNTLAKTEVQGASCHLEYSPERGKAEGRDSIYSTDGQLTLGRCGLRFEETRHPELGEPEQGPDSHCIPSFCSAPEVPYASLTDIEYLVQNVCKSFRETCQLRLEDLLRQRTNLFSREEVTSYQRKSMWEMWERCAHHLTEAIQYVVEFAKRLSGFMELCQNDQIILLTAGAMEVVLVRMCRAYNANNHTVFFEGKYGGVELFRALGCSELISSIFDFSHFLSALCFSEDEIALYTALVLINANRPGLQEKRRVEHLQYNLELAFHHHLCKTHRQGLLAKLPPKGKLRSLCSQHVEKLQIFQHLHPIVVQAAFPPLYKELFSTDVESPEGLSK

[6] = target: Voltage-gated inwardly rectifying potassium channel KCNH2 (Homo sapiens, UniProt Q12809); test: Inhibition of human ERG by patch-clamp assay
[7] = Oral bioavailability in cynomolgus monkey at 2 mg/kg; format: ADME, organism-based, Macaca fascicularis; settings: in vivo
Summary of the method: (§3)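 Single-dose PK, IV and PO. Doses: mouse and rat 2 mg/kg IV / 4 mg/kg PO; dog and cyno 1 mg/kg IV, with 1 or 2 mg/kg PO.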

Mus musculus [8] = test: Protection against recombinant human IL23-induced acanthosis C57BL/6 mouse model assessed as inhibition of ear thickening at 15 mg/kg, po BID for 10 days and measured every other day relative to control; format: functional; settings: C57BL/6, po, 240 h, time 10 day
Summary of the method: (§4)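 IL-23 ear-injection acanthosis model in C57BL/6 mice with BID oral dosing. Ear thickness % change was recorded every other day, before each next injection, from a day 0 baseline. Inhibition of ear thickening was calculated against the placebo arm from the area under the curve over the study duration.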

[9] = Half life in mouse liver microsomes; format: ADME, Microsome; summary of the method: as §2
Mus musculus [10] = test: Protection against imiquimod-induced C57BL/6 mouse model of psoriasis assessed as change in skin thickness at 5 mg/kg, po BID for 7 days and measured every day for 8 days relative to control; format: functional; settings: time 7 day
[11] = Volume of distribution at steady state in cynomolgus monkey at 1 mg/kg, iv; format: ADME, organism-based, Macaca fascicularis; settings: in vivo, read-out: Vdss
Summary of the method: (§5)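 Single intravenous dose: mouse and rat 2 mg/kg, dog and cynomolgus 1 mg/kg. Steady-state volume of distribution was derived from the IV arm. Values are means from three or more animals.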

[12] = Volume of distribution at steady state in rat at 2 mg/kg, iv; format: ADME, organism-based; settings: in vivo, read-out: Vdss; summary of the method: as §5
[13] = Half life in dog liver microsomes; format: ADME, Canis lupus familiaris, Microsome; summary of the method: as §2
Mus musculus [14] = test: Protection against recombinant human IL23-induced acanthosis C57BL/6 mouse model assessed as inhibition of ear thickening at 3 mg/kg, po BID for 10 days and measured every other day relative to control; format: functional; settings: C57BL/6, po, 240 h, time 10 day; summary of the method: as §4
[15] = Clearance in cynomolgus monkey at 1 mg/kg, iv; format: ADME, organism-based, Macaca fascicularis; settings: in vivo; summary of the method: as §3
[16] = Volume of distribution at steady state in dog at 1 mg/kg, iv; format: ADME, organism-based, Canis lupus familiaris; settings: in vivo, read-out: Vdss; summary of the method: as §5
Cytochrome P450 2D6 = Cytochrome P450 2D6 (Homo sapiens, UniProt P10635); test: Inhibition of CYP2D6 (unknown origin); format: ADME
[17] = Cmax in rat at 4 mg/kg, po; format: ADME, organism-based; parameters: route oral, dose 4 mg/kg; settings: in vivo; summary of the method: as §3
[18] = Clearance in dog at 1 mg/kg, iv; format: ADME, organism-based, Canis lupus familiaris; settings: in vivo; summary of the method: as §3
[19] = Protein binding in human assessed as unbound fraction; format: ADME
[20] = Permeability across apical to basolateral membrane in human Caco-2 cells; format: ADME, cell-based; settings: read-out: permeability
Summary of the method: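 Caco-2 monolayer permeability, apical-to-basolateral direction (Pc, nm/s). An efflux ratio is also reported.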

[21] = Cmax in dog at 2 mg/kg, po; format: ADME, organism-based, Canis lupus familiaris; parameters: route oral, dose 2 mg/kg; settings: in vivo; summary of the method: as §3
Mus musculus [22] = test: Protection against recombinant human IL23-induced acanthosis C57BL/6 mouse model assessed as change in ear thickness score at 15 mg/kg, po BID for 10 days and measured every other day relative to control; format: functional; settings: time 10 day
Summary of the method: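 IL-23 was injected into the ear of C57BL/6 mice to induce dermal inflammation and epidermal hyperplasia. Ear thickness was measured at baseline on day 0, then as % change every other day before each next ear injection. Oral dosing was BID.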

[23] = AUC (0 to 24 hrs) in dog at 2 mg/kg, po; format: ADME, organism-based, Canis lupus familiaris; parameters: time < 24 hr, route oral, dose 2 mg/kg; settings: in vivo
[24] = Volume of distribution at steady state in mouse at 2 mg/kg, iv; format: ADME, organism-based; settings: in vivo, read-out: Vdss; summary of the method: as §5
[25] = Oral bioavailability in mouse at 4 mg/kg; format: ADME, organism-based; settings: in vivo; summary of the method: as §3
Mus musculus [26] = test: Protection against imiquimod-induced C57BL/6 mouse model of psoriasis assessed as inhibition of skin thickening at 5 mg/kg, po BID for 7 days and measured every day for 8 days relative to control; format: functional; settings: C57BL/6, po, 168 h, time 7 day
[27] = Oral bioavailability in rat at 4 mg/kg; format: ADME, organism-based; settings: in vivo; summary of the method: as §3
Mus musculus [28] = test: Protection against imiquimod-induced C57BL/6 mouse model of psoriasis assessed as reduction in IL-17A mRNA levels at 10 mg/kg, po BID for 7 days by RT-PCR analysis relative to control; format: functional; parameters: scale not given: the % may be the effect or the level left; settings: time 7 day
[29] = Clearance in mouse at 2 mg/kg, iv; format: ADME, organism-based; settings: in vivo; summary of the method: as §3
Mus musculus [30] = test: Protection against recombinant human IL23-induced acanthosis C57BL/6 mouse model assessed as reduction in IL-17A mRNA levels at 15 mg/kg, po BID BID for 10 days by qRT-PCR analysis relative to control; format: functional; parameters: scale not given: the % may be the effect or the level left; settings: time 10 day; summary of the method: as §1
[31] = Cmax in cynomolgus monkey at 2 mg/kg, po; format: ADME, organism-based, Macaca fascicularis; parameters: route oral, dose 2 mg/kg; settings: in vivo; summary of the method: as §3

Sequence of Cytochrome P450 2C19 (P33261 whole entry): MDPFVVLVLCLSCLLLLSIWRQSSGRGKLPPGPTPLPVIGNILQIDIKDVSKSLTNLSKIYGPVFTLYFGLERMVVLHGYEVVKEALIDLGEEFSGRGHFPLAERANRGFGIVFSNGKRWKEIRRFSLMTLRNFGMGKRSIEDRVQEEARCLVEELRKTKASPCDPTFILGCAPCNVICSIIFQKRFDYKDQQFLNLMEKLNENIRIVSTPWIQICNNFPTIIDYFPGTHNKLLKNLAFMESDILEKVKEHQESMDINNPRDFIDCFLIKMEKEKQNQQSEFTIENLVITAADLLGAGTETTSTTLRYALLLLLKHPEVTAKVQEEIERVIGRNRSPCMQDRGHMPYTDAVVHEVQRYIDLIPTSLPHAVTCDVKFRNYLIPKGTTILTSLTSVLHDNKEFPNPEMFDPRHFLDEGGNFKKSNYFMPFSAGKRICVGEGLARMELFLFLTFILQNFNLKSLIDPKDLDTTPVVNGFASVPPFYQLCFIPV
Sequence of Cytochrome P450 2D6 (P10635 whole entry): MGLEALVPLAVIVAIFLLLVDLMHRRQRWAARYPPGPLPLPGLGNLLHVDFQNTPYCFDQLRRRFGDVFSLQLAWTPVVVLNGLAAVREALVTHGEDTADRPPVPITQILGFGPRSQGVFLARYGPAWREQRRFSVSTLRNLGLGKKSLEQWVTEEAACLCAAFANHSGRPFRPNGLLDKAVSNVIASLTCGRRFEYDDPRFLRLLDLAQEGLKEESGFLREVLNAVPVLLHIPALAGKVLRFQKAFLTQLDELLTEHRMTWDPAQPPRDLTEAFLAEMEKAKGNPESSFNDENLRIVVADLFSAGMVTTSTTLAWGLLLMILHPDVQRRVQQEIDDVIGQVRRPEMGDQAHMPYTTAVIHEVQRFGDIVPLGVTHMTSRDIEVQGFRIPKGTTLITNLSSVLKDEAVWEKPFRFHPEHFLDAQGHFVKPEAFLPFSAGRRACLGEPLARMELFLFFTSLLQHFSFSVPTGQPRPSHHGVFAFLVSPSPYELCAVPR
Sequence of Voltage-gated inwardly rectifying potassium channel KCNH2 (Q12809 whole entry): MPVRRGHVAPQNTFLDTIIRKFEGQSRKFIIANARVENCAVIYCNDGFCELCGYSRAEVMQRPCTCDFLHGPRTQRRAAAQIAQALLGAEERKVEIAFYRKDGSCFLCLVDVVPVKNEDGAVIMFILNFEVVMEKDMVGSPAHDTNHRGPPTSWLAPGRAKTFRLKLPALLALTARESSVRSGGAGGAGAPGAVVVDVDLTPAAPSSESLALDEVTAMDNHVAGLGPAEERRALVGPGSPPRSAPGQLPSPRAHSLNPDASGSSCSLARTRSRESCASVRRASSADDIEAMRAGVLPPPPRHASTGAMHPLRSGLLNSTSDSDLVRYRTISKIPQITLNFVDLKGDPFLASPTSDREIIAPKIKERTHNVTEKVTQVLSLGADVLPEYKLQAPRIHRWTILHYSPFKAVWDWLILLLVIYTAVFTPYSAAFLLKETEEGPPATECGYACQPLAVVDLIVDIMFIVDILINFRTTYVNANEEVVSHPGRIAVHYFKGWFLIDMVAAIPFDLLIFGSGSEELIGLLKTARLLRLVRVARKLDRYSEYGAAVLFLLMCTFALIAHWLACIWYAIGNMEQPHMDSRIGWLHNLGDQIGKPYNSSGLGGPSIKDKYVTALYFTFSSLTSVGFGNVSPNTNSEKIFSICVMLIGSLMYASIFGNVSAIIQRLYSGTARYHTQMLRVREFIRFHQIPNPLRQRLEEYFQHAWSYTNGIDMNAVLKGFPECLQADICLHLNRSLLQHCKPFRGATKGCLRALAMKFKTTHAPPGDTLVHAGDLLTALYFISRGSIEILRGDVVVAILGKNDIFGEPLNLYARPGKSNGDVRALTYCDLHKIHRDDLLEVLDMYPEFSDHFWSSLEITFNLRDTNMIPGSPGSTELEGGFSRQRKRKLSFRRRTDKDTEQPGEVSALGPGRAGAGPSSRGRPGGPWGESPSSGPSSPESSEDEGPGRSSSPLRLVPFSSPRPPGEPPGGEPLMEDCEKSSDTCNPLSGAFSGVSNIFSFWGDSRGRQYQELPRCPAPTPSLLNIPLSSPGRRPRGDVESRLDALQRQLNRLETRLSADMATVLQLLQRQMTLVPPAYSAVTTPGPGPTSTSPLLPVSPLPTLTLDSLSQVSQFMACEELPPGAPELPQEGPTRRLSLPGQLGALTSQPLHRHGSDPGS

IC50 (Cytochrome P450 2C19): 19 µM | half-life [4]: 120 min | EC50 [5]: 2.7 nM | bioavailability [7]: 75% | half-life [9]: 120 min | Vd [11]: 2.7 L/kg | Vd [12]: 2.9 L/kg | half-life [13]: 120 min | clearance [15]: 2.7 mL/min/kg | Vd [16]: 3.2 L/kg | IC50 (Cytochrome P450 2D6): 20 µM | Cmax [17]: 1000 nM | clearance [18]: 0.8 mL/min/kg | fraction unbound [19]: 0.005 | Papp A→B [20]: 10.6 ×10⁻⁶ cm/s | Cmax [21]: 1300 nM | AUC(0-t) at 24 h [23]: 59.8 µM·h | Vd [24]: 3 L/kg | bioavailability [25]: 100% | bioavailability [27]: 65% | clearance [29]: 3.7 mL/min/kg | Cmax [31]: 1100 nM
Structure (SMILES): CC(C)(O)C(=O)N[C@@H]1CC[C@@]2(S(=O)(=O)c3ccc(F)cc3)c3ccc(C(F)(C(F)(F)F)C(F)(F)F)cc3CC[C@@H]12
Activity (Mus musculus [1]): 91.5% | Activity (Mus musculus [2]): 13.7% | Activity (Mus musculus [3]): 89.7% | IC50 [6]: 19 µM | inhibition in vivo at 15 mg/kg (Mus musculus [8]): 66.8% | Activity (Mus musculus [10]): 67.2% | inhibition in vivo at 3 mg/kg (Mus musculus [14]): 42.3% | Activity (Mus musculus [22]): 66.8% | inhibition in vivo at 5 mg/kg (Mus musculus [26]): 13.7% | Activity (Mus musculus [28]): 76.7% | Activity (Mus musculus [30]): 71.6%
